The results in this text go back to PMC4203399 (Journal of Medicinal Chemistry, 2014).

Structures are written as SMILES. Converted amounts (≈) assume the structure as drawn. “Also recorded” adds a separate entry of the source. A value given as a limit tells only on which side of the number the result lay.

Series [1] deals with genotype 1b HCV subgenomic replicon in Huh-5-2 cells. In kind it is cell-based, hepatitis C virus.
For series [2], the system named is Huh-5-2 cells. The experiment in a line: microscopic examination of cell morphology in the replicon assay. The settings on record: 72 h of compound treatment. In kind it is cell-based.
For a further series, the target named is recombinant NS5BCΔ21 1b (Hepatitis C virus genotype 1b, UniProt O92972). The experiment in a line: NS5B primer dependent elongation. In kind it is biochemical. The settings on record: for inhibition at 50 µM: read-out: inhibition of NS5B RdRp activity, screen at 50 μM.
For series [3], the system named is Huh-5-2 cells. The experiment in a line: MTS assay of antimetabolic effect, Huh-5-2. The settings on record: data not shown. It counts as cell-based.
The next series deals with Huh-9-13 cells. The experiment in a line: vital stains. It counts as cell-based. Put shortly: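 Huh-9-13 replicon cells seeded at 25.000 cells/dish in complete DMEM without G418. Next day, treated with test compound (90 μM), an NS3 protease inhibitor (15 μM) or DMSO for 3 days at 37 °C, 5% CO2. Stained 30 min with Nile Red (2 μg/mL), monodansylcadaverine (50 μM) or LipidTOX Red (1/1000), then imaged live by confocal microscopy.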

Series [4] deals with recombinant NS5BCΔ21 mutant M423T (Hepatitis C virus genotype 1b, UniProt O92972, M2842T). The series can be described thus: NS5B mutant counterscreen assay, M423T. In kind it is biochemical. The settings on record: M423T relative to NS5B WT (IC50 = 4.3 μM).
A short description of series [5]: thermodynamic and kinetic water solubility. In kind it is physicochemical. The method in brief: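 Test compound solutions shaken in a shaker bath for 48 h at room temperature, then filtered. Dissolved compound quantified by LC–UV–MS against calibration curves made from standard solutions in methanol. Determinations in triplicate.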

For `Cc1ccc(-n2nc(C(=O)Nc3ccc(NS(C)(=O)=O)cc3)c3c2-c2ccccc2S(=O)(=O)N3C)cc1` [2h, 4-Methyl-1-(4-methylphenyl)-N-{4-[(methylsulfonyl)amino]phenyl}-1,4-dihydropyrazolo[4,3-c][1,2]benzothiazine-3-carboxamide 5,5-Dioxide], the “assessment of anti-HCV activity in the replicon assay (in words)” value (“assessment of anti-HCV activity” for short) in series [1] is “selective anti-HCV activity without any antimetabolic effect”. Also, the “effect on cell morphology (microscopic analysis)” value (“effect on cell morphology” below) in the series on Huh-5-2 cells [2] was “did not display any significant effects on cell morphology; also recorded: did not display any antimetabolic and cell morphology alteration effects”.
As to `COc1ccc(-n2nc(C(=O)Nc3ccc(NS(C)(=O)=O)cc3)c3c2-c2ccccc2S(=O)(=O)N3C)cc1` [2k, 1-(4-Methoxyphenyl)-4-methyl-N-{4-[(methylsulfonyl)amino]phenyl}-1,4-dihydropyrazolo[4,3-c][1,2]benzothiazine-3-carboxamide 5,5-Dioxide], on recombinant NS5BCΔ21 1b, the “anti-NS5B activity (in words)” value is “inactive” and the inhibition at 50 µM was below 50%. Moreover, in series [1], the “assessment of anti-HCV activity” value is listed as “selective anti-HCV activity without any antimetabolic effect”. The “effect on cell morphology” value with Huh-5-2 cells [2] was “did not display any significant effects on cell morphology”.
`CN1c2c(C(=O)Nc3ccc(OCC(N)=O)cc3)nn(-c3cccc(F)c3)c2-c2ccccc2S1(=O)=O` [compound 4, N-[4-(Amino-2-oxoethoxy)phenyl]-1-(3-fluorophenyl)-4-methyl-1,4-dihydropyrazolo[4,3c][1,2]benzothiazine-3-carboxamide 5,5-Dioxide]: the “anti-NS5B activity (in words)” value on recombinant NS5BCΔ21 1b is “inactive”. The “antimetabolic effect after dose–response curve analysis” value with Huh-5-2 cells [3] is on record as “displayed antimetabolic effect”.
Regarding `Cc1ccc(-n2nc(C(=O)Nc3ccc(NS(C)(=O)=O)cc3)c3c2-c2ccccc2S(=O)(=O)N3C)cc1Cl` [2r, 1-(3-Chloro-4-methylphenyl)-4-methyl-N-{4-[(methylsulfonyl)amino]phenyl}-1,4-dihydropyrazolo[4,3-c][1,2]benzothiazine-3-carboxamide 5,5-Dioxide], the inhibition at 50 µM at recombinant NS5BCΔ21 1b was at least 50%. In addition, in the series with Huh-5-2 cells [3], the “antimetabolic effect after dose–response curve analysis” value is listed as “displayed antimetabolic effect”.
Turning to `CN1c2c(C(=O)Nc3ccc(NS(C)(=O)=O)cc3)nn(-c3ccc(Cl)cc3)c2-c2ccccc2S1(=O)=O` [2b, 1-(4-Chlorophenyl)-4-methyl-N-{4-[(methylsulfonyl)amino]phenyl}-1,4-dihydropyrazolo[4,3-c][1,2]benzothiazine-3-carboxamide 5,5-Dioxide], the “fold more active than o-chlorine derivative 2c (NS5B)” value at recombinant NS5BCΔ21 1b is given as around 2 fold. Also, in series [1], the “SI (ratio of CC50 to EC50)” value is recorded as above 28 and the “assessment of anti-HCV activity” value was “selective anti-HCV activity without any antimetabolic effect”. Further, the “effect on cell morphology” value in the series on Huh-5-2 cells [2] was “did not show any significant cell morphological alterations; also recorded: did not display any significant effects on cell morphology; also recorded: did not exhibit any cell morphological alterations; also recorded: did not show any significant alteration in cell morphology; also recorded: did not display any antimetabolic and cell morphology alteration effects”. Also, in the series on Huh-9-13 cells, the “induction of phospholipidosis/steatosis (different stainings)” value was “induced pospholipidosis/steatosis”.
For the compound `CN1c2c(C(=O)Nc3ccc(NS(C)(=O)=O)cc3)nn(-c3cccc(Cl)c3)c2-c2ccccc2S1(=O)=O` [2a, 1-(3-Chlorophenyl)-4-methyl-N-{4-[(methylsulfonyl)amino]phenyl}-1,4-dihydropyrazolo[4,3-c][1,2]benzothiazine-3-carboxamide 5,5-Dioxide], at recombinant NS5BCΔ21 1b, the “fold higher NS5B inhibitory activity than parent compound 1” value is “about 5 fold” and the “fold more active than o-chlorine derivative 2c (NS5B)” value is “about 4 fold”. For the same compound, in series [4], the fold change is around 2. In addition, in series [1], the “assessment of anti-HCV activity” value is recorded as “selective anti-HCV activity without any antimetabolic effect”. This compound displayed a kinetic solubility at 48 h in series [5] (kinetic from dmso stock) of 0.275 µM (≈ 0.154 µg/mL). In series [5] (thermodynamic from solid), the solubility (thermodynamic) at 48 h was 0.00398 µM (≈ 0.00222 µg/mL). Further, in the series on Huh-9-13 cells (90 μM), the “induction of multilamellar bodies (monodansylcadaverine stain)” value is recorded as “did not induce multilamellar bodies”; the “neutral lipids content (Nile Red and LipidTOX red stain)” value is given as “significantly altered the neutral lipids content”.
